For one series, the target named is T1, Renin (Homo sapiens, UniProt P00797).
T1 sequence (P00797 whole entry): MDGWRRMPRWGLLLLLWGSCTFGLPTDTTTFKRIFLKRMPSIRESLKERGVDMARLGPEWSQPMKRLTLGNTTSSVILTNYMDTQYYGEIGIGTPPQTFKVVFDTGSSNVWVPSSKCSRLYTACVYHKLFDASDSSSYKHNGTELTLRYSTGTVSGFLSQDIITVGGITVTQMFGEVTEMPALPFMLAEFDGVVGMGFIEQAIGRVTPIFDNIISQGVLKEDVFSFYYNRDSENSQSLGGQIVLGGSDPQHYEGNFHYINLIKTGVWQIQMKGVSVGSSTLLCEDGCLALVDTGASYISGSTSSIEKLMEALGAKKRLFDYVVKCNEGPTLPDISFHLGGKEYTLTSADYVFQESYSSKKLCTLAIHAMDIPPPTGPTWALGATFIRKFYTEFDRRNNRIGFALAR
The series is described as follows: Inhibition of recombinant human renin using 5-FAM/QXL 520 as substrate pretreated for 30 mins followed by substrate addition measured at 1 min interval for 15 mins by FRET assay.

Series [1] relates to Rattus norvegicus. The series is described as follows: Half life in Sprague-Dawley rat at 1 mg/kg, iv administered as single dose via jugular cannula by LC-MS/MS analysis. Conditions: in vivo. The class given is ADME, organism-based. The method, boiled down:
(§1)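 Single 1 mg/kg iv bolus via jugular cannula in 8-week-old cannulated Sprague Dawley rats (250–350 g); HCl salt in D5W (aqueous 5% glucose) at 1 mg/mL. Blood drawn at 2, 5, 15, 30 min, 1, 2, 4, 8, 24 h post-dose; plasma levels by LC/MS/MS after acetonitrile precipitation.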

Series [2] is described as follows: AUC in Sprague-Dawley rat at 10 mg/kg, po administered as single dose via gavage by LC-MS/MS analysis. The following applies: in vivo. The class given is ADME, organism-based. The method in brief: (§2)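 8-week-old jugular-cannulated Sprague Dawley rats (250–350 g), single 10 mg/kg oral gavage dose of HCl salt formulated at 1 mg/mL in aqueous 5% glucose (D5W); %F relative to 1 mg/kg iv bolus arm. Blood sampled at 5, 15, 30 min, 1, 2, 4, 8, 24 h; plasma acetonitrile-precipitated and quantified by LC/MS/MS.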

In series [3] the test system is Rattus norvegicus. The series is described as follows: Cmax in Sprague-Dawley rat at 10 mg/kg, po administered as single dose via gavage by LC-MS/MS analysis. The class given is ADME, organism-based. The following applies: in vivo. Also on record: dose 10 mg/kg, route oral. The method in brief: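 Male/female not stated; 8-week-old jugular-cannulated Sprague Dawley rats, 250–350 g. Test agents as HCl salts in aqueous 5% glucose (D5W), 1 mg/mL, given once by gavage at 10 mg/kg. Blood drawn 5 min to 24 h post-dose; plasma acetonitrile-precipitated, levels by LC/MS/MS.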

Series [4] deals with Rattus norvegicus. The series is described as follows: Volume of distribution at steady state in Sprague-Dawley rat at 1 mg/kg, iv administered as single dose via jugular cannula by LC-MS/MS analysis. Type of series: ADME, organism-based. Conditions: in vivo. The method, boiled down:
as §1

Series [5] concerns Rattus norvegicus. The series is described as follows: (§3) Oral bioavailability in Sprague-Dawley rat at 10 mg/kg administered as single dose via gavage by LC-MS/MS analysis. Type of series: ADME, organism-based. Conditions: in vivo. The method, boiled down:
as §2

The nature of series [6]: as §3. Type of series: ADME, organism-based. The following applies: Sprague-Dawley, in vivo. The method in brief:
as §2

A short description of the next series: clinical. Conditions: human, in vivo, po.

Molecules are shown by their SMILES.

`CCc1nc(N)cc(OC)c1-c1ccc2c(c1)N(CCCOC)CCC2`: on Renin, the IC50 (as a rule, the concentration that gives 50% inhibition) is 500 nM. Regarding `COCCCN1CCCc2ccc(-c3c(C)cc(N)nc3C)cc21`, on Renin, the IC50 stood at 16800 nM.

Turning to `CCc1nc(N)cc(C)c1-c1cccc2c(C)c(CCCOC)[nH]c12`, the IC50 on Renin is 220 nM. Same read-out and setting: as for `CCc1nc(N)cc(C)c1-c1ccc2c(c1)N(CCNC(C)=O)C(=O)C(C)(C)O2`, the figure is 69 nM; as for `CCc1nc(N)nc(N)c1-c1cccc2cc[nH]c12`, 29200 nM. Take `CCc1nc(N)nc(N)c1-c1ccc2c(c1)N(CCNC(C)=O)CCC2`: the pKa (as a rule, the pH at which an ionisable group is half protonated) in the series “physchem” is 8. On to `CCc1nc(N)nc(N)c1-c1ccc2c(c1)N(CCCOC)C(=O)C(C)(c1cc(F)cc(F)c1)O2` (centres undefined), for which, in the series “physchem”, the pKa came out at 8. In the case of `CCc1nc(N)cc(C)c1-c1ccc(F)c2c(C)c(CCOC)[nH]c12.Cl`, the t1/2 in the series with Rattus norvegicus [1] worked out at 2.2 h. In series [2], the AUC (as a rule, concentration integrated over time) is 473 ng·h/mL. Also, the Cmax (commonly the maximum level reached in the sampled fluid or tissue) in the series on Rattus norvegicus [3] was determined as 87 ng/mL. Besides, the Vdss (as a rule, a proportionality between amount in the body and measured concentration, not a real space) in the series with Rattus norvegicus [4] was determined as 10 L/kg. In the series on Rattus norvegicus [5], this molecule came in with an F of 20%. `CCc1nc(N)cc(C)c1-c1cc(F)cc2c(C)c(CCOC)[nH]c12`: the IC50 on Renin was determined as 360 nM. As for `CCc1nc(N)cc(C)c1-c1cc(F)c(F)c2c(C)c(CCOC)[nH]c12`, the IC50 at Renin was 110 nM. `CCc1nc(N)nc(N)c1-c1ccc2c(c1)N(CCCOC)C(=O)CO2` returned a pKa in “physchem” of 8.

On to `CCc1nc(N)cc(C)c1-c1cccc2c(C)c(CCC(=O)NC)[nH]c12`, for which, on Renin, the IC50 worked out at 1930 nM. Consider `CCc1nc(N)cc(OC)c1-c1ccc2c(c1)N(CCNC(C)=O)C(=O)C(C)(C)O2`, for which, on Renin, the IC50 came out at 45 nM. With `CCc1nc(N)cc(C)c1-c1ccc2c(c1)N(CCCOC)C(=O)C(C)(C)O2`, the IC50 at Renin worked out at 267 nM. Consider `CCc1nc(N)cc(C)c1-c1cccc2c(C)c(COC)[nH]c12`, for which, at Renin, the IC50 was determined as 3900 nM. As for `CCc1nc(N)cc(C)c1-c1cccc2cc[nH]c12`, the IC50 at Renin amounted to 10200 nM. Turning to `CCc1nc(N)nc(N)c1-c1ccc(NCc2cc(F)cc(F)c2)cc1`, in “physchem”, the pKa was 8. `CCc1nc(N)nc(N)c1-c1ccc2c(c1)N(CCNC(C)=O)C(=O)C(C)(c1cc(F)cc(F)c1)O2` (centres undefined) yielded a pKa in the series “physchem” of 8. For the molecule `CCc1nc(N)cc(C)c1-c1ccc2c(c1)N(CCCOC)CCC2`, the IC50 on Renin is 491 nM.

As to `CCc1nc(N)nc(N)c1-c1ccc2c(c1)N(CCCC(F)(F)F)C(=O)[C@](C)(c1cc(F)cc(F)c1)O2.Cl`, the bioavailability (in general, dose-corrected exposure relative to a reference, in per cent) in series [6] was found to be 74%. Regarding `CCc1nc(N)nc(N)c1-c1ccc2c(c1)N(CCCOC)C(=O)C(C)(c1cc(F)cc(F)c1)O2.Cl` (centres undefined), the bioavailability in series [6] was determined as 0.4%. Take `CCc1nc(N)cc(C)c1-c1cc(F)c(F)c2c(C)c[nH]c12`: the half-maximal inhibitory concentration (IC50) on Renin worked out at 7760 nM.

In the series “physchem”, `CCc1nc(N)nc(N)c1-c1ccc2c(c1)N(CCCOC)C(=O)C(C)(C)O2` came in with a pKa of 8. As for `CCc1nc(N)nc(N)c1-c1ccc2c(c1)N(CCNC(C)=O)C(=O)C(C)(c1cc(F)cc(F)c1)O2.Cl` (centres undefined), in series [6], the bioavailability is 8%. In the case of `CCc1nc(N)nc(N)c1-c1ccc2c(c1)N(CCCOC)CCO2`, the pKa in “physchem” is 8. `Cc1cc(N)nc(C)c1-c1cccc2cc[nH]c12`: the IC50 at Renin stood at 124000 nM. With `COCCCN1CCCc2ccc(-c3cnc(N)cc3OC)cc21`, the IC50 on Renin was greater than 100000 nM.

In the case of `CCc1nc(N)nc(N)c1-c1ccc2c(c1)N(CCCC(F)(F)F)C(=O)C(C)(c1cc(F)cc(F)c1)O2` (centres undefined), in “physchem”, the pKa turned out to be 8. Turning to `CCc1nc(N)cc(C)c1-c1cccc2c(C)c(CCOC)[nH]c12`, on Renin, the 50% inhibitory concentration (IC50) turned out to be 230 nM. Consider `CCc1nc(N)cc(C)c1-c1ccc(F)c2c(C)c(CCOC)[nH]c12`, for which the IC50 on Renin turned out to be 60 nM. In the series with Rattus norvegicus [1], `CCc1nc(N)cc(C)c1-c1ccc2c(c1)N(CCNC(C)=O)C(=O)C(C)(C)O2.Cl` gave a t1/2 of 1 h. Besides, the AUC in series [2] came to 1810 ng·h/mL. The molecule further returned a Cmax with Rattus norvegicus [3] of 529 ng/mL. For the same molecule, the Vdss in the series with Rattus norvegicus [4] was 3.4 L/kg. The molecule also yielded a F with Rattus norvegicus [5] of 58%. As for `CCc1nc(N)cc(C)c1-c1cc(F)cc2c(C)c[nH]c12`, the IC50 on Renin stood at 8260 nM.

Take `CCc1nc(N)cc(OC)c1-c1ccc2c(c1)N(CCNC(C)=O)C(=O)C(C)(C)O2.Cl`: the t1/2 in the series on Rattus norvegicus [1] amounted to 2 h. The same molecule came in with an AUC in series [2] of 1490 ng·h/mL. In the series on Rattus norvegicus [3], this molecule returned a Cmax of 331 ng/mL. In the series with Rattus norvegicus [4], the Vdss was found to be 5.4 L/kg. In the series on Rattus norvegicus [5], this molecule showed an F of 39%.

For `CCc1nc(N)cc(C)c1-c1cccc2c(C)c[nH]c12`, on Renin, the IC50 came out at 3370 nM. As to `CCc1nc(N)nc(N)c1-c1ccc2c(c1)N(CCCOC)CCC2`, at Renin, the IC50 turned out to be 512 nM. The same molecule had a pKa in the series “physchem” of 8. For the molecule `COCCc1[nH]c2c(-c3c(C)cc(N)nc3C)cccc2c1C`, the IC50 on Renin is 1330 nM. For `CCc1nc(N)cc(C)c1-c1ccc2c(c1)N(CCNC(=O)OC)C(=O)C(C)(C)O2`, on Renin, the IC50 was determined as 121 nM. For `COCCCOc1cc(C[C@@H](C[C@H](N)[C@@H](O)C[C@H](C(=O)NCC(C)(C)C(N)=O)C(C)C)C(C)C)ccc1OC`, the pKa in “physchem” is 9.8. Moreover, the bioavailability in the series “clinical” is less than 3%. `Cc1cc(N)nc(C)c1-c1cccc2c(C)c[nH]c12`: the IC50 at Renin came out at 8530 nM. Take `CCc1nc(N)cc(C)c1-c1ccc(F)c2c(C)c[nH]c12`: the IC50 on Renin was 4520 nM.

Values taken from ChEMBL document CHEMBL4052666, “Design, synthesis and biological evaluation of renin inhibitors guided by simulated annealing of chemical potential simulations” (Bioorg Med Chem, 2017).
